Calls of active or inactive are those of the source. The calls are words filed in the database; no cut-off is given here.
Assays:
[1] = molecular target: 5-HT2A receptor (Rattus norvegicus, UniProt P14842); assay: Agonist activity at rat 5-HT2A receptor expressed in African clawed frog oocytes assessed as increase in current amplitude relative to 5-HT; type: cell-based; conditions: African clawed frog oocytes expressing rat 5-HT2A receptor
[2] = molecular target: T1, 5-hydroxytryptamine receptor 2C (Rattus norvegicus, UniProt P08909); assay: Agonist activity at rat 5-HT2C receptor expressed in African clawed frog oocytes assessed as increase in current amplitude; type: cell-based
T1 sequence (P08909 whole entry): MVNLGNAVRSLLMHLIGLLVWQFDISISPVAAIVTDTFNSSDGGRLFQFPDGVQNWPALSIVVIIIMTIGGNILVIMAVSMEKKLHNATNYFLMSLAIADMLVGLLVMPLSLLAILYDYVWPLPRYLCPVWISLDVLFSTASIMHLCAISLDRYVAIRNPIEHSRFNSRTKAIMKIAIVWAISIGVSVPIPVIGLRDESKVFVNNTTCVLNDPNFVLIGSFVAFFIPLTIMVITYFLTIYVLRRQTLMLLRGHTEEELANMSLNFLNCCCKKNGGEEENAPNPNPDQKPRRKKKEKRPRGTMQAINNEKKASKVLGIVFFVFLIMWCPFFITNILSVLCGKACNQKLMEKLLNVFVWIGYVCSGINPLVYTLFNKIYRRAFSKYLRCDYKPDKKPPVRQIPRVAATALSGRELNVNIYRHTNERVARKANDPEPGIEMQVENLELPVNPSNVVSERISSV

[3] = system: Mus musculus; assay: Antipsychotic activity in PCP-induced hyperactivity C57BL/6J mouse model assessed as reduction in PCP-induced hyper-locomotion at 3 mg/kg, ip preincubated for 15 mins followed by PCP addition measured after 60 mins; type: functional, organism-based
Procedure, shortened: (§1)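 Male C57BL/6J mice, 9–10 weeks old. […] PCP 5 mg/kg followed, with activity recorded a further 60 min. Read-out was total distance from infrared beam breaks, analysed by one-way ANOVA.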

[4] = system: Mus musculus; assay: Toxicity in C57BL/6J mouse assessed as reduction in baseline locomotive activity at 3 mg/kg, ip after 15 mins; type: organism-based; conditions: in vivo
[5] = system: Mus musculus; assay: Antipsychotic activity in AMPH-induced hyperactivity C57BL/6J mouse model assessed as reduction in amphetamine-induced hyper-locomotion at 3 mg/kg, ip preincubated for 15 mins followed by AMPH addition measured after 90 mins; type: functional, organism-based
[6] = system: Mus musculus; assay: Antipsychotic activity in AMPH-induced hyperactivity C57BL/6J mouse model assessed as reduction in amphetamine-induced hyper-locomotion at 10 mg/kg, ip preincubated for 15 mins followed by AMPH addition measured after 90 mins; type: functional, organism-based
[7] = system: Mus musculus; assay: Antipsychotic activity in AMPH-induced hyperactivity C57BL/6J mouse model assessed as reduction in amphetamine-induced hyper-locomotion at 20 mg/kg, ip preincubated for 15 mins followed by AMPH addition measured after 90 mins; type: functional, organism-based
[8] = molecular target: T2, 5-hydroxytryptamine receptor 2B (Homo sapiens, UniProt P41595); assay: Displacement of [3H]-LSD from human 5-HT2B receptor expressed in HEKT cells after 90 mins by scintillation counting method; type: cell-based
[9] = system: Mus musculus; assay: Toxicity in C57BL/6J mouse assessed as reduction in baseline locomotive activity at 10 to 20 mg/kg, ip after 15 mins; type: organism-based; conditions: in vivo
[10] = molecular target: CYP2C9 (Homo sapiens, UniProt P11712); assay: in vitro; conditions: liver microsomes, probe tolbutamide
[11] = molecular target: CYP2D6 (Homo sapiens, UniProt P10635); assay: in vitro; conditions: liver microsomes, probe dextromethorphan
[12] = molecular target: 5-HT2A receptor (Homo sapiens, UniProt P28223); assay: Agonist activity at human 5-HT2A receptor expressed in Flp-IN HEK293 cells assessed as induction of calcium flux measured every second for 5 mins by Fluo-4 dye based FLIPR assay relative to serotonin; type: cell-based; conditions: Flp-IN HEK293 cells expressing human 5-HT2A receptor
[13] = system: Mus musculus; assay: Antipsychotic activity in PCP-induced hyperactivity C57BL/6J mouse model assessed as reduction in PCP-induced hyper-locomotion at 10 to 20 mg/kg, ip preincubated for 15 mins followed by PCP addition measured after 60 mins; type: functional, organism-based; procedure, shortened: as §1
[14] = molecular target: T2, 5-hydroxytryptamine receptor 2B; assay: Agonist activity at human 5-HT2B receptor expressed in Flp-IN HEK293 cells assessed as induction of calcium flux up to 10 uM measured every second for 5 mins by Fluo-4 dye based FLIPR assay; type: cell-based; conditions: hek293, 5 min
[15] = molecular target: T3, 5-hydroxytryptamine receptor 2C (Homo sapiens) (UniProt P28335); assay: Agonist activity at tTA containing TEV cleavage site-fused 5-HT2C-INI receptor isoform (unknown origin) expressed in TEV-fused beta-arrestin2 expressing HEK cells assessed as induction of beta-arrestin2 recruitment after 20 hrs by Tango assay relative to serotonin; type: cell-based
T3 sequence (whole entry): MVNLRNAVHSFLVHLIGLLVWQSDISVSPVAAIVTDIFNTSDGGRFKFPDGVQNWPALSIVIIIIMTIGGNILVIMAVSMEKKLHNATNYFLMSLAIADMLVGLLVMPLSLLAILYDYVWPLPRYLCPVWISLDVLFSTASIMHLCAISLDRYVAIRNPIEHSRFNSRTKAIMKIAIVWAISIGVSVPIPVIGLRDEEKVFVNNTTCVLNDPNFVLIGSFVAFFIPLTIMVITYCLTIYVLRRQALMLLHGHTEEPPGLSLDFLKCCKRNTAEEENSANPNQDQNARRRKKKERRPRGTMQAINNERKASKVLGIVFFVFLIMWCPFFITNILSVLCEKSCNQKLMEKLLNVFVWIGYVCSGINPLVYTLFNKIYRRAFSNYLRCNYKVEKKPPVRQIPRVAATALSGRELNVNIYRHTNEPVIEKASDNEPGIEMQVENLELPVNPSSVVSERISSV
Procedure, shortened: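 HTLA cells (HEK cells with TEV-fused β-arrestin-2 and tTA-driven luciferase) transfected with tTA-fused 5-HT2C-INI receptor carrying a TEV site. Luminescence read after 20 min lysis at room temperature. Normalized to % 5-HT and fitted sigmoidally. NA means no activity up to 10 μM. Mean of n = 3.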

[16] = molecular target: CYP3A4 (Homo sapiens, UniProt P08684); assay: in vitro; conditions: liver microsomes, probe midazolam
[17] = molecular target: Voltage-gated inwardly rectifying potassium channel KCNH2 (Homo sapiens, UniProt Q12809); assay: Inhibition of human ERG expressed in CHO cells by automated patch-clamp assay; type: cell-based
Procedure, shortened: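 Read-out is an IC50 in µM for hERG inhibition, measured by automated patch-clamp on CHO cells.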

[18] = molecular target: T3, 5-hydroxytryptamine receptor 2C (Homo sapiens); assay: Agonist activity at human 5-HT2C-INI receptor isoform expressed in Flp-IN HEK293 cells assessed as induction of Gq-mediated calcium flux measured every second for 5 mins by Fluo-4 dye based FLIPR assay relative to serotonin; type: functional, cell-based
[19] = molecular target: T4, CYP1A2 (Homo sapiens, UniProt P05177); assay: in vitro; conditions: liver microsomes, probe phenacetin
T4 sequence (P05177 whole entry): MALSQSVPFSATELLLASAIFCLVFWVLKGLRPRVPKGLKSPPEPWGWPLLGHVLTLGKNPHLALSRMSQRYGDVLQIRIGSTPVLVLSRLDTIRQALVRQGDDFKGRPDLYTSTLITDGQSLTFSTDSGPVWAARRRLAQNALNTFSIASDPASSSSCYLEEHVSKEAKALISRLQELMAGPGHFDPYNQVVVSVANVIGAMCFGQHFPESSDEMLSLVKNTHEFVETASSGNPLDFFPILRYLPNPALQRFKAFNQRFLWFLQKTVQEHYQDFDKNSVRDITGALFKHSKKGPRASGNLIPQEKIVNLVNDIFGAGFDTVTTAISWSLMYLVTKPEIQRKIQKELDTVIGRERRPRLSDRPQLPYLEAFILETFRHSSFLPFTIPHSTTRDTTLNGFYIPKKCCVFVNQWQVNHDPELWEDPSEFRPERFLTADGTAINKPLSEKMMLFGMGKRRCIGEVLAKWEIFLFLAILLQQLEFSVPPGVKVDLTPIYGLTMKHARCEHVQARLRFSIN

T2 sequence (P41595 whole entry): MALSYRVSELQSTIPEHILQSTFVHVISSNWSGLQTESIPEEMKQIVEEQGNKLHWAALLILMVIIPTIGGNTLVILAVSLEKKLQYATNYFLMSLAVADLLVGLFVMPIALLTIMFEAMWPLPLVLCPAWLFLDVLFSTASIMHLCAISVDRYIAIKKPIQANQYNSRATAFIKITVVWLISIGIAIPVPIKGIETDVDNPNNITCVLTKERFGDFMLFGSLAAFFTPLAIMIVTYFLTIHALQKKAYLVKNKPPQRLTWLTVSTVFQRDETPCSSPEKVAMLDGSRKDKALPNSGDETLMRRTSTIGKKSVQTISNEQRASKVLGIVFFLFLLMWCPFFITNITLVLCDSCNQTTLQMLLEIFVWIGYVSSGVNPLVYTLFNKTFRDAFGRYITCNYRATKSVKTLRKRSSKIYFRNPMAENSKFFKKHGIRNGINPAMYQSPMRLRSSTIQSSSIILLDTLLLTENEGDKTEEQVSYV
Sequence of CYP3A4 (P08684 whole entry): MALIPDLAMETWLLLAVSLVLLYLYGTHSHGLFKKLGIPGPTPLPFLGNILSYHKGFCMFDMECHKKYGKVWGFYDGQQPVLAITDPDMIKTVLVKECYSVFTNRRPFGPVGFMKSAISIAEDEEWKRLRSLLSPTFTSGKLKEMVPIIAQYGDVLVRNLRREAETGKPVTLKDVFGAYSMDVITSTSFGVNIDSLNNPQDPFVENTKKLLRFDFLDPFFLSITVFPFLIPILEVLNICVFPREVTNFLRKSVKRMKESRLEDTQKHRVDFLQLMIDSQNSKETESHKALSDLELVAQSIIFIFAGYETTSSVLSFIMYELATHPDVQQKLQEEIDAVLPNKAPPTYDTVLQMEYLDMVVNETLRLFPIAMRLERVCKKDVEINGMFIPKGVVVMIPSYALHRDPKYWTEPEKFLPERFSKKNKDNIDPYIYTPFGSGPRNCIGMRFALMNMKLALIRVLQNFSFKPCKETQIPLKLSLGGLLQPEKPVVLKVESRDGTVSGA
Sequence of CYP2D6 (P10635 whole entry): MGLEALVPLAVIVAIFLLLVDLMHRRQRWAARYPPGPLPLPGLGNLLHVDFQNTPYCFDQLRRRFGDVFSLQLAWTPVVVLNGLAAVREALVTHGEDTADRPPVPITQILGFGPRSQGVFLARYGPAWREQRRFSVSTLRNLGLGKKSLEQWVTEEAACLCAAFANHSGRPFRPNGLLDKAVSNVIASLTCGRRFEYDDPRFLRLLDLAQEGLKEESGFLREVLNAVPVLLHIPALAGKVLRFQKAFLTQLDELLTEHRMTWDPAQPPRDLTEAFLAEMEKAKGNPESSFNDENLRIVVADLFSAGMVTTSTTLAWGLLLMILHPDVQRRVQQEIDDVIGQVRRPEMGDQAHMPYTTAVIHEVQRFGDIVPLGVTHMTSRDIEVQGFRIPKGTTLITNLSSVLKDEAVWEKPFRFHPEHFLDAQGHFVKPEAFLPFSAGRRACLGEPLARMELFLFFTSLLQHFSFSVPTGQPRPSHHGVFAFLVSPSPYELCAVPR
Sequence of CYP2C9 (P11712 whole entry): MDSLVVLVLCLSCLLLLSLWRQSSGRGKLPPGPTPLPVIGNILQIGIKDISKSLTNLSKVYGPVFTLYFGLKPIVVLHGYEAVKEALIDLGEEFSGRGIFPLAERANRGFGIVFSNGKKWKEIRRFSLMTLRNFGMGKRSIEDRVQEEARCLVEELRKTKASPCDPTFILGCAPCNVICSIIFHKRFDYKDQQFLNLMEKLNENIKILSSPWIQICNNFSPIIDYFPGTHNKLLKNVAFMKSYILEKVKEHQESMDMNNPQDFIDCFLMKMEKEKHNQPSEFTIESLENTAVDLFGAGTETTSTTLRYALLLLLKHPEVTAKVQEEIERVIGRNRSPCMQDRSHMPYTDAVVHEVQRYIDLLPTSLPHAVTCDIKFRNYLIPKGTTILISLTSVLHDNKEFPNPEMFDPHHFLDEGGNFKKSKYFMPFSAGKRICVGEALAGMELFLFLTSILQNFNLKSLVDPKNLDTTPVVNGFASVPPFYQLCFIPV
Sequence of Voltage-gated inwardly rectifying potassium channel KCNH2 (Q12809 whole entry): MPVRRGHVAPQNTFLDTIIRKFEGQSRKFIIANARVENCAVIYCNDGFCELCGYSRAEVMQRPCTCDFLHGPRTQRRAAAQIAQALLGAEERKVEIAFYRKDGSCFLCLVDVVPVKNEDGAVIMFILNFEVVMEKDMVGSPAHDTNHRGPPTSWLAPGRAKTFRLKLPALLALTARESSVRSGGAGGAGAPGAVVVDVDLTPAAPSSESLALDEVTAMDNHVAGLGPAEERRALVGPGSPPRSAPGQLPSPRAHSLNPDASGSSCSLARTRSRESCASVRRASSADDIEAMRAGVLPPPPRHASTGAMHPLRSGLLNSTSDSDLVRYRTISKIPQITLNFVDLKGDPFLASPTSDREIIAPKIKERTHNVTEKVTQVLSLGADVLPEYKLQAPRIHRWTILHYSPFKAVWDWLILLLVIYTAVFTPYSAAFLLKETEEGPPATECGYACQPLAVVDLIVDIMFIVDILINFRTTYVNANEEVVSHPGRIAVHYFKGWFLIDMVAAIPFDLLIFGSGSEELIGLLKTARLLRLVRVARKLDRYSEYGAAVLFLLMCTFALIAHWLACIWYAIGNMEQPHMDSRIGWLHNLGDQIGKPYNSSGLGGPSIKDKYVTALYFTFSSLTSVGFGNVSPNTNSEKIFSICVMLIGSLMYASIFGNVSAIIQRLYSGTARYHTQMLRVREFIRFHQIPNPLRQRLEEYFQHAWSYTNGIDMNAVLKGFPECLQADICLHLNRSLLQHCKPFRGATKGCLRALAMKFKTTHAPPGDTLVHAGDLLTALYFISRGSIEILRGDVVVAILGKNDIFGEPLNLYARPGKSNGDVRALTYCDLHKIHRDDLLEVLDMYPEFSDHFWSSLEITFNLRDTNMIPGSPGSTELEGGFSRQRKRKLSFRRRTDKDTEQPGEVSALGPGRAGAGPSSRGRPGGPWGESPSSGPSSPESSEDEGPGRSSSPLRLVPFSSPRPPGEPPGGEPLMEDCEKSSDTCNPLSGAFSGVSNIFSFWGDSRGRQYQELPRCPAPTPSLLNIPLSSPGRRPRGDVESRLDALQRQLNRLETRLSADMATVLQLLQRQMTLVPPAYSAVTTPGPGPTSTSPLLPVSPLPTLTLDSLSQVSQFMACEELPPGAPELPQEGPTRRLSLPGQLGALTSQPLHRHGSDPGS
Sequence of 5-HT2A receptor (Homo sapiens, UniProt P28223) (P28223 whole entry): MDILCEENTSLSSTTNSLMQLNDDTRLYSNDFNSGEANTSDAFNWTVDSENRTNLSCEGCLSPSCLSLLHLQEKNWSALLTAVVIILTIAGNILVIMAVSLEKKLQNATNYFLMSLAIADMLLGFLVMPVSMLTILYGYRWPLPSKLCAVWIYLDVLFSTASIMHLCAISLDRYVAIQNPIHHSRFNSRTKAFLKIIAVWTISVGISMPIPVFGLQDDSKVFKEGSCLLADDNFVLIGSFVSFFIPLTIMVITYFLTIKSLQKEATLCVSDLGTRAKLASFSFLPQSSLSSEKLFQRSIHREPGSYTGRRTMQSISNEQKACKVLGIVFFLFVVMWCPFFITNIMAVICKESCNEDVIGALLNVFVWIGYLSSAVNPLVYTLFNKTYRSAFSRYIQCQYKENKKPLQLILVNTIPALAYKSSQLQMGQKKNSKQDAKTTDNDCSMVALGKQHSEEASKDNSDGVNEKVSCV
Sequence of 5-HT2A receptor (Rattus norvegicus, UniProt P14842) (P14842 whole entry): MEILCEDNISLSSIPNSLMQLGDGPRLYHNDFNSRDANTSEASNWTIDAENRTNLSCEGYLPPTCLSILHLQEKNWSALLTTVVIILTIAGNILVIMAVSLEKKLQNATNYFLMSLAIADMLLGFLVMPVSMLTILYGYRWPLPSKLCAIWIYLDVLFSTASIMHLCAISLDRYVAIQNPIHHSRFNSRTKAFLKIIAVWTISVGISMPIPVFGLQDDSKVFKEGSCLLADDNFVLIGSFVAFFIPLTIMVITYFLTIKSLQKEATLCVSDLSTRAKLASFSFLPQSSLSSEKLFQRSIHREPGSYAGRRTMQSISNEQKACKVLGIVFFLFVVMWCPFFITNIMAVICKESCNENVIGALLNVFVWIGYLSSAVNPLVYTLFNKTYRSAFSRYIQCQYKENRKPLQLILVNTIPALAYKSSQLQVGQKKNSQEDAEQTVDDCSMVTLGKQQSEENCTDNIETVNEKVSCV

COc1cc(CC(C)N)c(OC)cc1I (centres undefined)
Emax [1]: 46% | EC50 [2]: 178 nM

C[C@H]1CNCCc2ccc(Cl)cc21 [LORCASERIN]
Activity [3]: inactive | Activity [4]: Toxic | Activity [5]: Active

COc1ccccc1CNC[C@H]1C[C@@H]1c1cc(F)ccc1OC.Cl
Activity [6]: inactive | Activity [7]: Active | Ki [8]: 411 nM | Activity [9]: Non-Toxic | inhibition at 10 µM [10]: 9.3% | inhibition at 10 µM [11]: 68.9% | Emax at 5 min [12]: 63% | Activity [13]: inactive | Activity [14]: Not Active | Emax [15]: 43% | inhibition at 10 µM [16]: 85.6% | IC50 [17]: 1400 nM | Emax [18]: 92% | inhibition at 10 µM [19]: 20.5%
